3 molecules from ChEMBL document CHEMBL3525931, “Stereoselective interaction of pantoprazole with ABCG2. II. In vitro flux analysis” (Drug Metab Dispos, 2012) can be followed below.

Series [1] is described as follows: Permeability surface area for passive diffusion in MDCK2 cells assessed as transport at 3 uM after 0.5 to 1 hrs by HPLC method. The following applies: dog, mdck-ii. It is filed as ADME, cell-based, Canis lupus familiaris. The procedure, abridged:
(§1)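 PS_D (passive diffusion) derived from observed permeability of single PAN isomers across empty-vector (pcDNA3.1) MDCKII monolayers (TEER >200 Ω·cm²). Both A→B and B→A directions in serum-free Opti-MEM I at 37°C, with [3H]mannitol as paracellular marker. Receiver sampled at 0.5 and 1 h, PAN measured by HPLC-UV. PS_D calculated from a three-compartment model equation at each donor concentration.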

Series [2] is described as follows: Permeability surface area for passive diffusion in MDCK2 cells assessed as transport at 30 uM after 0.5 to 1 hrs by HPLC method. It is filed as ADME, cell-based, Canis lupus familiaris. The following applies: dog, mdck-ii. The essentials: as §1
The nature of series [3]: Permeability surface area for passive diffusion in MDCK2 cells assessed as transport at 50 uM after 0.5 to 1 hrs by HPLC method. It is filed as ADME, cell-based, Canis lupus familiaris. The note with it: dog, mdck-ii. The procedure, abridged: as §1
Series [4] is described as follows: Permeability surface area for passive diffusion in MDCK2 cells assessed as transport at 10 uM after 0.5 to 1 hrs by HPLC method. It is filed as ADME, cell-based, Canis lupus familiaris. The note with it: dog, mdck-ii. The procedure, abridged: as §1
Series [5] is described as follows: Permeability surface area for passive diffusion in MDCK2 cells assessed as transport at 200 uM after 0.5 to 1 hrs by HPLC method. It is filed as ADME, cell-based, Canis lupus familiaris. The following applies: dog, mdck-ii. The essentials: as §1
Series [6] in a line: Permeability surface area for passive diffusion in MDCK2 cells assessed as transport at 3 to 200 uM after 0.5 to 1 hrs by HPLC method. It is filed as ADME, cell-based, Canis lupus familiaris. The note with it: dog, mdck-ii. The essentials:
as §1

Substrate in series [7]: COc1ccnc(C[S@@+]([O-])c2nc3cc(OC(F)F)ccc3[nH]2)c1OC
The experiment in a line: (§2) Drug transport in MDCK2 cells expressing rat ABCG2 assessed as ABCG2-mediated transport by HPLC method. In kind it is ADME, cell-based, MDCK-II. The essentials:
(§3)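 Kinetics came from the same Transwell bidirectional flux runs in rat Abcg2- or human ABCG2-MDCKII, with donor 3–200 μM single isomer. Cellular concentrations were predicted from a three-compartment model using PS_D from mock cells and PS_PC from mannitol. Apparent apical efflux permeability was fitted against predicted cellular concentration by saturable kinetics to give K_M and T_max.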

Substrate in series [8]: COc1ccnc(C[S@+]([O-])c2nc3cc(OC(F)F)ccc3[nH]2)c1OC
The series is described as §2. It is filed as ADME, cell-based, MDCK-II. The procedure, abridged:
as §3

Substrate in series [9]: COc1ccnc(C[S@@+]([O-])c2nc3cc(OC(F)F)ccc3[nH]2)c1OC
Nature of the series: (§4) Drug transport in MDCK2 cells expressing human ABCG2 assessed as ABCG2-mediated transport by HPLC method. It is filed as ADME, cell-based, MDCK-II. The procedure, abridged: as §3

Substrate in series [10]: COc1ccnc(C[S@+]([O-])c2nc3cc(OC(F)F)ccc3[nH]2)c1OC
The description is as §4. In kind it is ADME, cell-based, MDCK-II. The procedure, abridged:
as §3

As for `COc1ccnc(C[S+]([O-])c2nc3ccc(OC(F)F)cc3[nH]2)c1OC` (racemic) [PANTOPRAZOLE], the Papp in series [1] came to 231 uL/hr/cm2; in series [2] it was 226 uL/hr/cm2; in [3], 251 uL/hr/cm2; in series [4], 242 uL/hr/cm2; in [5] it was 271 uL/hr/cm2; in series [6], 244 uL/hr/cm2.

B1: Broad substrate specificity ATP-binding cassette transporter ABCG2 (Rattus norvegicus) (protein)
chain: MSSSNDHVLVPMSQRNKNGLPGMSSRGARTLAEGDVLSFHHITYRVKVKSGFLVRKTAEKEILSDINGIMKPGLNAILGPTGGGKSSLLDVLAARKDPRGLSGDVLINGAPQPANFKCSSGYVVQDDVVMGTLTVRENLQFSAALRLPKAMKTHEKNERINTIIKELGLDKVADSKVGTQFTRGISGGERKRTSIGMELITDPSILFLDEPTTGLDSSTANAVLLLLKRMSKQGRTIIFSIHQPRYSIFKLFDSLTLLASGKLMFHGPAQKALEYFASAGYHCEPYNNPADFFLDVINGDSSAVMLNRGEQDHEANKTEEPSKREKPIIENLAEFYINSTIYGETKAELDQLPVAQKKKGSSAFREPVYVTSFCHQLRWIARRSFKNLLGNPQASVAQLIVTVILGLIIGALYFGLKNDPTGMQNRAGVFFFLTTNQCFTSVSAVELFVVEKKLFIHEYISGYYRVSSYFFGKLVSDLLPMRFLPSVIYTCILYFMLGLKRTVEAFFIMMFTLIMVAYTASSMALAIAAGQSVVSVATLLMTISFVFMMLFSGLLVNLRTIGPWLSWLQYFSIPRYGFTALQHNEFLGQEFCPGLNVTMNSTCVNSYTICTGNDYLINQGIDLSPWGLWRNHVALACMIIIFLTIAYLKLLFLKKYS
Regarding B1, the Km (commonly the concentration of substrate that gives half-maximal velocity) came to 1.85 µM in series [7] and 0.25 µM in series [8].

B2: Broad substrate specificity ATP-binding cassette transporter ABCG2 (Homo sapiens) (protein)
chain: MSSSNVEVFIPVSQGNTNGFPATASNDLKAFTEGAVLSFHNICYRVKLKSGFLPCRKPVEKEILSNINGIMKPGLNAILGPTGGGKSSLLDVLAARKDPSGLSGDVLINGAPRPANFKCNSGYVVQDDVVMGTLTVRENLQFSAALRLATTMTNHEKNERINRVIQELGLDKVADSKVGTQFIRGVSGGERKRTSIGMELITDPSILFLDEPTTGLDSSTANAVLLLLKRMSKQGRTIIFSIHQPRYSIFKLFDSLTLLASGRLMFHGPAQEALGYFESAGYHCEAYNNPADFFLDIINGDSTAVALNREEDFKATEIIEPSKQDKPLIEKLAEIYVNSSFYKETKAELHQLSGGEKKKKITVFKEISYTTSFCHQLRWVSKRSFKNLLGNPQASIAQIIVTVVLGLVIGAIYFGLKNDSTGIQNRAGVLFFLTTNQCFSSVSAVELFVVEKKLFIHEYISGYYRVSSYFLGKLLSDLLPMRMLPSIIFTCIVYFMLGLKPKADAFFVMMFTLMMVAYSASSMALAIAAGQSVVSVATLLMTICFVFMMIFSGLLVNLTTIASWLSWLQYFSIPRYGFTALQHNEFLGQNFCPGLNATGNNPCNYATCTGEEYLVKQGIDLSPWGLWKNHVALACMIVIFLTIAYLKLLFLKKYS
Take B2: the Km in series [9] worked out at 5.32 µM; in [10], 0.59 µM.
